Assay results from different studies.
Each line is one published result; the experiments were not run side by side.
Cell line: HT-29
Effect on: cell growth or viability

| Compound | test | setting | inhibition [%] |
| --- | --- | --- | --- |
| Cn1c(=O)c(NN=C2C(=O)Nc3ccc(Br)cc32)nc2ccccc21 |  | 30 µM | 49.4 |
| COc1ccc(C(=O)/C=C/c2c(F)cccc2Cl)cc1S(N)(=O)=O | SRB | 10 µM | 92 |
| O=C1Nc2ccccc2C1=NNc1nnc2n1N=C(c1ccccc1)CS2 | SRB | 10 µM | 28 |
| COc1ccc(C(=O)/C=C/c2cccc(Cl)c2)cc1S(N)(=O)=O | SRB | 10 µM | 99 |
| COc1ccc2c(c1)/C(=N/NC(=O)c1cc3ccccc3[nH]1)C(=O)N2 |  | 30 µM | 36.5 |
| COc1ccc2c(c1)C(=NNc1nc(-c3ccc(OC)c(OC)c3)nc3ccccc13)C(=O)N2 |  | 30 µM | 6.2 |
| O=C(N/N=C1\C(=O)N(c2ccccc2)c2ccccc21)c1cc2ccccc2[nH]1 |  | 30 µM | 97 |
| COc1ccc(C(=O)/C=C/c2cccc(Br)c2)cc1S(N)(=O)=O | SRB | 10 µM | 156 |
| CN1C(=O)/C(=N\NC(=O)c2cc3ccccc3[nH]2)c2cc(F)ccc21 |  | 30 µM | 91.3 |
| COc1cc2ncnc(NN=C3C(=O)Nc4ccc(F)cc43)c2cc1OC |  | 10 µM | 13.2 |
| O=C1Nc2ccccc2/C1=N/NC(=O)c1cc2ccccc2[nH]1 |  | 30 µM | 75.4 |
| COc1cccc2c1C(=O)c1c(O)c3c(c(O)c1C2=O)C[C@@](O)(C(=O)CO)C[C@@H]3O[C@H]1C[C@H](N)[C@H](O)[C@H](C)O1 | SRB | 10 µg/mL, 48 h | 97.1 |
| COc1ccc(C(=O)/C=C/c2ccc3c(c2)OCCO3)cc1S(N)(=O)=O | SRB | 10 µM | 67 |
| O=C1Nc2ccccc2C1=NNc1nnc(Cc2ccccc2)c2ccccc12 |  | 30 µM | 87.6 |
| COc1ccccc1/C=C/C(=O)c1ccc(OC)c(S(N)(=O)=O)c1 | SRB | 10 µM | 81 |
| CN1C(=O)/C(=N\NC(=O)c2cc3ccccc3[nH]2)c2cc(Cl)ccc21 |  | 30 µM | 92.4 |
| COc1ccc(-c2nc(NN=C3C(=O)Nc4ccccc43)c3ccccc3n2)cc1OC |  | 30 µM | 38.1 |
| COc1ccc(C(=O)/C=C/c2ccc(Cl)c(Cl)c2)cc1S(N)(=O)=O | SRB | 10 µM | 150 |
| CCN(CC)CCNC(=O)c1c(C)[nH]c(/C=C2\C(=O)Nc3ccc(F)cc32)c1C |  | 30 µM | 59.5 |
| COc1ccc2c(c1)C(=NNc1nnc(Cc3ccccc3)c3ccccc13)C(=O)N2 |  | 30 µM | 9.3 |
